# Bioassay records (PubChem)
# Shown are actives, neighbours in structure and some others; about 4.9% of the full set was active somewhere.
# NF-kB neuron act – NF-kB expression increase, human neuronal cells | NF-kB reporter expression; active compounds read high | fold change at 12.5 µM | hit rate 1.6% among 190,000 | AID 1239; in the data active = fold change above about 3.3
# APP 5'UTR act – activates APP 5'UTR luciferase reporter | hit rate 1% among 190,000 | activation, % at 2 µM | SH-SY5Y APP 5'UTR luciferase reporter, luminescence; zero percent = DMSO vehicle wells;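 active = activation above a set limit, based on mean plus 3 SD of controls, cut at about 140% in these data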
# STAT3 inh-1 – STAT3 signaling inhibition; U3A cells, IL-6 STAT3-luciferase reporter, luminescence; host cell line lacks STAT1; inhibition, % at 5.5 µM; hit rate 0.89% among 190,000; AID 862;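 active = inhibition above the mean inhibition across all screened compounds plus 3 SD, cut at about 44% in these data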;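 note: 0% = DMSO only wells and 100% = 100 µM nifuroxazide control wells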
# STAT3 act-1 – activators of IL-6 induced STAT3 signaling; U3A cells, IL-6 STAT3-luciferase reporter, luminescence; 100% = signal with IL-6 EC80 alone; activation (% of control), % at 5.6 µM; hit rate 0.91% among 190,000; AID 871;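 active = activation above the screen-wide mean of compound activation plus 3 SD, cut at about 130% in these data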;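 note: 0% = background luminescence of wells with medium and substrate only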
#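 Assay system – human STAT1-deficient U3A cells with stable STAT3-luciferase reporter · Also added – IL-6 (33 ng/mL) · Schedule – compound 1 h, then IL-6 6 h at 37 °C · Technique – reporter luminescence signal · Evaluation – % activation versus median of IL-6-stimulated wells · Benchmarks – IL-6-only wells as 100% reference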
# STAT1 blocker – inhibitors of IFN-gamma induced STAT1 signaling; AID 920; NIH 3T3 STAT1-luciferase reporter, luminescence; inhibition, % at 5.5 µM; hit rate 0.35% among 200,000;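 active = inhibition above a set limit, the mean inhibition across all tested compounds plus 3 SD, cut at about 34% in these data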;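 note: 0% = IFN-gamma with DMSO and 100% = IFN-gamma with 300 µM nifuroxazide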
# STAT1 act-1 – activators of IFN-gamma induced STAT1 signaling; NIH 3T3 STAT1-luciferase reporter, luminescence; 100% = IFN-gamma alone, no compound; activation (% of control), % at 5.5 µM; hit rate 2.6% among 200,000; AID 932;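 active = activation above the screen-wide mean activation plus 3 SD, cut at about 130% in these data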;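 note: raw ratio to IFN-gamma control signal so 100% means no change and 0% no light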
# STAT3 inh-2 – confirmation of STAT3 signaling inhibitors; shares compounds with STAT3 inh-1; U3A cells, IL-6 STAT3 luciferase reporter, luminescence; cell line lacks STAT1; inhibition, % at 5.7 µM; hit rate 45% among 1,200;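 active = inhibition above the hit cutoff computed for the primary STAT3 screen, cut at about 44% in these data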;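 note: 0% = IL-6 plus DMSO and 100% = IL-6 plus nifuroxazide control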
# NFkB inh STAT3ct – counter-screen for STAT3 inhibitors: NF-kappaB inhibition; HEK293T NF-kB luciferase reporter, TNF-alpha induced; inhibition, % at 5.7 µM; shares compounds with STAT3 inh-1; hit rate 36% among 1,200;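 active = inhibition above the mean of solvent-only control wells plus 3 SD, cutoff set per campaign, cut at about 13% in these data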;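 note: 0% = TNF-alpha with DMSO and 100% = TNF-alpha with MG high control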
# STAT1 inh 2 – counter-screen for STAT3 inhibitors: STAT1 inhibition; hit rate 27% among 1,200; NIH 3T3 STAT1-luciferase reporter, IFN-gamma induced, luminescence; shares compounds with STAT3 inh-1; inhibition, % at 5.7 µM;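 active = inhibition above the mean plus 3 SD of solvent-only control wells, limit set per screening run, cut at about 16% in these data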;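 note: 0% = DMSO with IFN-gamma and 100% = nifuroxazide control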
# STAT3 act-2 – confirmation of STAT3 signaling activators. shares compounds with STAT3 act-1. AID 1267. potentiation (% of control), % at 5.7 µM. hit rate 64% among 1,200. U3A STAT3-luciferase reporter, IL-6 potentiation, luminescence; U3A cells lack STAT1; 100 means same as IL-6 alone;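 active = percent activation of the STAT3 luciferase reporter above a set limit taken from the earlier primary screen, cut at about 130% in these data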;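 note: 0% = background signal of medium plus substrate and 100% = median of IL-6 with DMSO wells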
# NFkB act 2 – NF-kappaB activation in STAT3 activator counter-screen; activation (% of control), % at 5.7 µM; hit rate 11% among 1,200; human cells, NF-kappaB reporter activation; shares compounds with STAT3 act-1; AID 1309; in the data active = activation above about 120%;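 note: reporter induced by TNF-alpha stimulation; 100% = median of stimulated DMSO wells and 0% = no signal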
# STAT1 act-2 – counter-screen for STAT3 activators: STAT1 activation; shares compounds with STAT3 act-1; NIH 3T3 STAT1-luciferase reporter, IFN-gamma, luminescence; activation (% of control), % at 5.7 µM; hit rate 13% among 1,200;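 active = activation above the solvent-only control well mean plus 3 SD, set per screening run, cut at about 120% in these data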;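 note: 100% = IFN-gamma with DMSO median signal so 100% means no change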
# STAT1 activ conf – confirmation of STAT1 signaling activators; shares compounds with STAT1 act-1; NIH 3T3 STAT1-luciferase reporter, IFN-gamma potentiation, luminescence; 100% = IFN-gamma EC80 alone, no compound; activation (% of control), % at 5.7 µM; hit rate 97% among 1,200;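 active = activation above a set limit carried over from the earlier primary STAT1 screen, cut at about 140% in these data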;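 note: simple ratio to median IFN-gamma plus DMSO wells so 0% means no light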
# NFkB act STAT1ct – NF-kappaB activation in STAT1 activator counter-screen; shares compounds with STAT1 act-1; HEK293T NF-kB luciferase reporter, TNF-alpha stimulated, luminescence; 100% = TNF-alpha with vehicle only; activation (% of control), % at 5.7 µM; hit rate 43% among 1,200;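 active = activation above the mean of solvent-only control wells plus 3 SD, set per campaign, cut at about 130% in these data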;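 note: TNF-alpha given at a submaximal dose yielding about 80% of full reporter signal; values are well signal over median control so 100% means no change and 0% no light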
# STAT3 act 2 – activates human STAT3, counter-screen to STAT1 activators | AID 1316 | hit rate 46% among 1,200 | U3A cells STAT3-luciferase reporter, IL-6, luminescence; cells lack STAT1; 100 = IL-6 alone, no compound effect | shares compounds with STAT1 act-1 | activation (% of control), % at 5.7 µM;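 active = activation above the solvent-only control well mean plus 3 SD, set per plate batch, cut at about 110% in these data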;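 note: 0% = no luminescence and 100% = median IL-6 plus DMSO wells; higher means more STAT3 reporter activation so hits are non-selective activators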
# An asterisk follows results filed as active; · = no result shown.
SMILES,NF-kB neuron act,APP 5'UTR act,STAT3 inh-1,STAT3 act-1,STAT1 blocker,STAT1 act-1,STAT3 act-2,NFkB act 2,STAT1 act-2,others
COc1ccc(N=CC2=C(O)c3ccccc3C2=O)cc1,1.4,137*,92*,23,15,96,·,·,·,STAT3 inh-2=12;NFkB inh STAT3ct=25*;STAT1 inh 2=-133
CCN(CC)S(=O)(=O)c1ccc(N2CCOCC2)c(NC(=O)C23CC4CC(CC(Cl)(C4)C2)C3)c1,0.76,1,-15,110,8,93,·,·,·,
c1ccc2[nH]c(-c3ccncc3)nc2c1,1.2,19,15,90,11,88,·,·,·,
C=CCn1c(SCC#N)nc2ccccc2c1=O,0.98,7,-37,136*,-6,106,122,99,104,
CCOc1ccc(NC(=O)CN2CCC(n3cnc4cc(F)ccc43)CC2)cc1,0.85,13,-1,105,7,92,·,·,·,
CCONC(=O)Nc1ccccc1,1.1,4,-7,105,-1,101,·,·,·,
Cc1ccc(NC(=O)COC(=O)c2cccc3c(=O)c(C)c(-c4ccccc4)oc23)cc1,0.48,1,13,89,8,92,·,·,·,
CCN(CC)CCCC(C)NC(=O)c1cccc(S(=O)(=O)N2CCc3ccccc32)c1 (stereo not drawn),1.1,-12,-43,140*,0,99,148*,102,100,
Cc1ccc(SCC(=O)NC(=O)Nc2ccc3c(c2)OCCO3)cc1C,1.2,1,-10,108,-3,103,·,·,·,
CC(C)=C(NC(=O)c1ccccc1)C(=O)Nc1cccc(C(=O)O)c1,1.1,23,6,98,0,98,·,·,·,
Cc1cc(N/N=C/c2c[nH]c3ccccc23)c2ccccc2n1,1.1,-3,-53,148*,5,96,141*,100,88,
O=C(C1CCCN(S(=O)(=O)c2cccc3cccnc23)C1)N1CCc2ccccc21 (stereo not drawn),0.75,9,-35,138*,7,94,135*,101,99,
COC(=O)c1[nH]c2ccccc2c1NC(=O)Oc1ccccc1,1.2,11,-58,159*,3,97,160*,111,115,
CCOC(=O)C1=C(C)NC(C)=C(C(=O)OCC)C1c1cc2ccc(C)cc2[nH]c1=O,0.94,-3,-46,143*,8,93,129,92,99,
